Source: ChEMBL document CHEMBL1250469, “Design, synthesis, and biological evaluation of ketoprofen analogs as potent cyclooxygenase-2 inhibitors” (Bioorg Med Chem, 2010)

Species on record: Ovis aries
Assay: Selectivity index, ratio of IC50 for sheep COX1 to IC50 for COX2
Summary of the method: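 Ratio of IC50 for COX-1 to IC50 for COX-2. Both come from the ovine chemiluminescent COX assay, with arachidonic acid as substrate and a naphthalene hydrazide luminescence read-out. Each IC50 is the mean of two determinations.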

| Structure (SMILES) | Ratio IC50 |
| --- | --- |
| [N-]=[N+]=Nc1ccc(-c2cc(C(=O)O)c3cccc(C(=O)c4ccccc4)c3n2)cc1 | 1150 |
| CC(=O)Nc1ccc(-c2cc(C(=O)O)c3cc(C(=O)c4ccccc4)ccc3n2)cc1 | 256 |
| CS(=O)(=O)c1ccc(-c2cc(C(=O)O)c3cc(C(=O)c4ccccc4)ccc3n2)cc1 | 317 |

The remaining lines, values ahead:

| Ratio IC50 | Structure (SMILES) |
| --- | --- |
| 231 | CS(=O)(=O)c1ccc(-c2cc(C(=O)O)c3cccc(C(=O)c4ccccc4)c3n2)cc1 |
| 115 | CC(=O)Nc1ccc(-c2cc(C(=O)O)c3cccc(C(=O)c4ccccc4)c3n2)cc1 |
| > 1300 | [N-]=[N+]=Nc1ccc(-c2cc(C(=O)O)c3cc(C(=O)c4ccccc4)ccc3n2)cc1 |
